# Bioassay records (PubChem)
# CHRM1 antagonist – human CHRM1 antagonism | CHO-K1 hM1, Fluo-8 calcium fluorescence, ACh EC80 antagonist | inhibition, % at 3 µM | 360,000 compounds, 1.3% hits | AID 588852;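 active = percent inhibition above its own plate's cutoff, namely the mean of that plate's compound wells plus 3 SD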;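 note: peak over basal fluorescence ratio during 140 s after agonist addition; 0% = ACh EC80 plus DMSO and 100% = DMSO alone without agonist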
# m5-HT2A agonist – activates the mouse 5-HT2A serotonin receptor; activation, % at 7.6 µM; 360,000 compounds, 0.66% hits; CHO-K1 mHTR2A beta-arrestin complementation, luminescence; percent of 30 µM serotonin response; AID 624169;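 active = activation above a run cutoff, the mean activation of all tested compounds plus 3 SD, cut at about 14% in these data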;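 note: 0% = plate median of compound wells and 100% = 30 µM serotonin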
# CHRM1 PAM – human CHRM1 positive allosteric modulation; activation, % at 3 µM; P11229; CHO-K1 hM1, Fluo-8 calcium fluorescence, ACh EC20; 0% = ACh EC20, 100% = maximal ACh; 360,000 compounds, 0.088% hits; in the data active = activation above about 19%, passing the limit was not always enough
# TAAR1 ag – agonists of human TAAR1; activation, % at 3 µM; AID 624467; Q96RJ0; CHO RD-HGA16 TAAR1, Fluo-8 calcium fluorescence; vehicle wells 0%, saturating PEA agonist 100%; 360,000 compounds, 0.99% hits;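 active = activation above the mean activation of all test compounds in the run plus 3 SD, cut at about 38% in these data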
# Target sequence (Q96RJ0 whole entry, looked up): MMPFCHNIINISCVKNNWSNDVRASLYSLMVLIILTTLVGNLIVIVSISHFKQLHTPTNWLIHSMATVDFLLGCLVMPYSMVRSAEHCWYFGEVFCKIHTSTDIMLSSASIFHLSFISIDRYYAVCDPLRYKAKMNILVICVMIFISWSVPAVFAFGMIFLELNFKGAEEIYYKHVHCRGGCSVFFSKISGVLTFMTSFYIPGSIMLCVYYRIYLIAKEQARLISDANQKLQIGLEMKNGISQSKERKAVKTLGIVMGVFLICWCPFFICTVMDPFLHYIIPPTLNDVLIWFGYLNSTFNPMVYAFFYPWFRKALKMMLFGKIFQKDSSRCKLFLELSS
#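 Test system: RD-HGA16 (CHO) cells co-expressing Gα16 and hTAAR1; dosing: one-point dosing at 3 µM (nominal); timing: 17-24 h seeding, 75 min 37 °C dye, 30 min RT; signal: kinetic Fluo-8 calcium fluorescence; read-out basis: % activation relative to PEA EC100 response; controls: DMSO and PEA EC100; replicates: n 1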
# TAAR1 antag – antagonists of human TAAR1. CHO RD-HGA16 TAAR1, Fluo-8 calcium fluorescence, antagonist. Q96RJ0. 360,000 compounds, 1.5% hits. inhibition, % at 3 µM;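 active = inhibition above a per-plate cutoff, the mean inhibition of test compounds on that plate plus 3 SD, cut at about 49% in these data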;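 note: 0% = DMSO plus EC80 beta-PEA response and 100% = DMSO alone without agonist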
#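 Assay system: RD-HGA16 CHO cells with stable hTAAR1 and Gα16 / Reagent: EC80 β-phenethylamine stimulus / Doses: 3 µM, single point / Timing: dye loading 75 min at 37 °C, then 30 min room temperature / Measured by: Fluo-8 intracellular calcium dye fluorescence, real-time kinetic reads / Controls: vehicle wells and EC80 agonist wells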
# M1 ag – human M1 muscarinic receptor agonism | P11229 | CHO-K1 hM1, Fluo-8 calcium fluorescence, agonist mode; 0% DMSO, 100% acetylcholine EC100 | activation, % at 3 µM | 360,000 compounds, 0.33% hits | AID 588814;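 active = activation above the run's mean compound activation plus 3 SD, cut at about 16% in these data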;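 note: peak over basal fluorescence ratio within a 140 s kinetic read after compound addition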
# nonsel antag count – nonselective antagonist in TAAR1 antagonist counter-screen | shares compounds with TAAR1 antag | counterscreen cell line, calcium fluorescence, antagonist mode | inhibition, % at 3 µM | 2,400 compounds, 77% hits; in the data active = inhibition above about 22%;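 note: CHO-Ga16 host cells stimulated with ATP at an EC80 level; 0% = agonist EC80 plus vehicle and 100% = vehicle without agonist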
# TAAR1 ant conf – human TAAR1 antagonism, confirmed | 2,400 compounds, 40% hits | inhibition, % at 3 µM | shares compounds with TAAR1 antag | TAAR1-expressing cells, fluorescence antagonist read-out; in the data active = inhibition above about 49%;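 note: CHO-Ga16 host cells challenged with agonist PEA near its EC80; 0% = agonist at EC80 plus vehicle and 100% = vehicle with no agonist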
# Ga16 nonsel ag – nonselective Ga16 agonist in TAAR1 antagonist counter-screen | activation, % at 3 µM | Ga16-expressing cells, calcium fluorescence, agonist counterscreen | 2,400 compounds, 18% hits | shares compounds with TAAR1 antag; in the data active = activation above about 12%;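 note: 0% = vehicle wells and 100% = saturating stimulus response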
# TAAR1 ag count – TAAR1 agonism, antagonist counter-screen | 2,400 compounds, 2% hits | hTAAR1 cell line, fluorescence activation, agonist mode | shares compounds with TAAR1 antag | activation, % at 3 µM; in the data active = activation above about 37%;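 note: CHO cells stably expressing TAAR1 with calcium dye readout; 0% = DMSO vehicle and 100% = full agonist response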
# * marks the source's active call; other numbers are inactive results; nt = no result shown. Only some compounds are listed: those with a hit (about 3.9% of all), similar ones and a draw of the others.
SMILES,CHRM1 antagonist,m5-HT2A agonist,CHRM1 PAM,TAAR1 ag,TAAR1 antag,M1 ag,nonsel antag count,TAAR1 ant conf,Ga16 nonsel ag,TAAR1 ag count
COC(=O)CNC(c1ccccc1)c1cc(C)ccc1NC(=O)c1cccc(Cl)c1 (configuration not stated),14,-5,-14,0,67*,-11,23*,47,3,9
CC1(C(=O)OCC(=O)Nc2nc(-c3ccc(F)c(F)c3)cs2)CC1(Cl)Cl (configuration not stated),29,4,-14,4,88*,-5,49*,76*,9,3
COc1ccc(/C=N/NC(=O)c2nc(-c3ccccc3)cc(-c3ccccc3)n2)cc1OC,7,-3,-3,21,51*,-1,26*,44,7,9
COc1ccc(/C=N/NC(=O)c2cc3c(ccc4ccccc43)o2)c(OC)c1,25,-2,-11,1,63*,-5,22*,44,4,2
COC(=O)c1ccc(NC(=O)c2cc(-c3ccccn3)nc3ccccc23)cc1,3,3,-1,1,-23,-5,nt,nt,nt,nt
CC(=O)c1ccccc1OCc1ccc(S(=O)(=O)Cc2ccccc2)cc1,0,0,-8,12,74*,0,30*,42,9,15
COc1cc(OC)c(-c2nnc3n(CCc4ccccc4)c(=O)c4ccccc4n23)cc1OC,nt,nt,nt,18,68*,nt,26*,35,7,9
FC(F)Oc1ccc(NC(=S)N2CCc3ccccc32)cc1,-5,0,3,1,6,-9,nt,nt,nt,nt
CC(C)NC(=O)COc1coc(CN2CCN(c3ccccc3)CC2)cc1=O,6,1,-2,-1,4,-1,nt,nt,nt,nt
COc1cccc(-c2nc(C(=O)NCC3CCCO3)cc3c2[nH]c2ccccc23)c1 (configuration not stated),5,2,-12,1,77*,-6,26*,41,5,2
COc1ccc(S(=O)(=O)N(Cc2cccnc2)Cc2cc3ccccc3[nH]c2=O)cc1,0,-3,-2,11,51*,0,15,25,6,4
COc1ccc(C2=NS(=O)(=O)N(C)C(C(=O)Nc3cc(C)ccc3O)=C2)cc1OC,10,0,-11,13,70*,0,40*,51*,9,6
CCN1C=C(Cc2cccs2)C2=C(C1)C(c1cccs1)C(C#N)=C(N)O2 (configuration not stated),7,-1,-2,26,53*,-3,20,38,6,9
CCCCCCCCn1ccc(=N)cc1,-10,2,12,0,7,-8,nt,nt,nt,nt
CCNC(=S)N/N=C/c1cc(C)n(-c2ccc(Cl)cc2)c1C,8,-6,-4,11,101*,-5,12,77*,8,24
Cc1c(O)ccc(NS(=O)(=O)c2ccccc2)c1C,13,-2,-6,10,0,-7,nt,nt,nt,nt
CC(=O)c1cccc(NC(=O)c2ccc(N(Cc3ccccc3C)S(C)(=O)=O)cc2)c1,1,4,-1,20,57*,3,37*,50*,12*,11
COc1ccc(S(=O)(=O)N2CCCCCC2)cc1NC(=O)c1ccccc1,-25,0,16,0,0,-3,nt,nt,nt,nt
CCOC(=O)C1CCCN(Cc2nc(N)nc(Nc3ccc(OC)cc3)n2)C1 (configuration not stated),5,3,-2,20,0,12,nt,nt,nt,nt
